Compound activity (PubChem)
rCAG RNA binder = r(CAG) repeat RNA binding | TO-PRO-1 dye displacement fluorescence | inhibition, % at 3 µM | 370,000 tested, 1.3% active | AID 651821;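 active = inhibition above the plate cutoff, the mean of all test compounds on that plate plus 3 SD, cut at about 35% in these data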;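 also: higher means more dye released from RNA so lower well fluorescence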
mABHD4 FP = inhibits mouse alpha/beta hydrolase domain 4. Q8VD66. purified mABHD4, FP-Rh probe fluorescence polarization. inhibition, % at 8.92 µM. 370,000 tested, 0.54% active;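 active = inhibition exceeding the mean over every tested compound plus 3 SD, cut at about 30% in these data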
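assay system = mABHD4 protein | compound dosing = single nominal dose of 8.92 µM, 0.89% DMSO final | read-out basis = percent inhibition of probe binding, normalized to plate controls | schedule = Enzyme–compound pre-incubation 45 min, then probe 60 min, both 25 °C | detection = fluorescence polarization, excitation 525 nm, emission 598 nm, BODIPY TMR filters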
HTRA1 inhibitor = inhibitors of human serine peptidase HTRA1; 340,000 tested, 0.5% active; Q92743; inhibition, % at 5.96 µM; recombinant HTRA1, FP-rhodamine activity-based probe, fluorescence polarization; in the data active = inhibition above about 36%
SIAE primary = human SIAE inhibition, primary screen | AID 1053197 | SIAE FP-Rh probe binding, fluorescence polarization | inhibition, % at 9.66 µM | Q9HAT2 | 370,000 tested, 0.69% active;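 active = inhibition above a cutoff: mean of compounds within the control limits plus 3 SD of those, cut at about 17% in these data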
PRMT1 inh = blocks human protein arginine methyltransferase 1; 370,000 tested, 1.3% active; Q99873; recombinant PRMT1, activity-based probe fluorescence polarization; AID 652257; inhibition, % at 2.79 µM;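 active = inhibition above about 21% made by adding two undisclosed values, limit read from the data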
Target sequence (Q99873 whole entry, looked up): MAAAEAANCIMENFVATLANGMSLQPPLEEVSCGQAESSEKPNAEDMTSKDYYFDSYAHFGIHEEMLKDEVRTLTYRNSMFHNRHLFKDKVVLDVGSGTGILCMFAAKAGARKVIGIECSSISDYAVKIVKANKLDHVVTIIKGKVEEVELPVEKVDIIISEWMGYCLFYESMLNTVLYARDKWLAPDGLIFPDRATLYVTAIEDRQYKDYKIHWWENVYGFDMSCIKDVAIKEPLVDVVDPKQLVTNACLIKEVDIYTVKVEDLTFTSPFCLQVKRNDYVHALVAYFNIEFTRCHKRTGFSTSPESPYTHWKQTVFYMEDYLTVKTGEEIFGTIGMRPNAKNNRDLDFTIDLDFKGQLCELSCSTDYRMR
rCAG binder conf = r(CAG) RNA repeat binding, confirmation; shares compounds with rCAG RNA binder; TO-PRO-1 dye displacement fluorescence; inhibition, % at 3 µM; 4,300 tested, 70% active;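 active = inhibition above a per-plate cutoff, the mean inhibition of sample wells plus 3 SD, cut at about 35% in these data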;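 also: loss of TO-PRO-1 fluorescence as compound displaces dye from 1x1 AA loop RNA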
DNA CAG counter = DNA CAG dye complex inhibition counter-screen; shares compounds with rCAG RNA binder; 4,300 tested, 94% active; d(CAG) DNA oligo TO-PRO-1 dye displacement, fluorescence; inhibition, % at 3 µM;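 active = inhibition above its plate's cutoff, the mean test-well inhibition plus 3 SD, cut at about 4.8% in these data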;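 also: hits displace the dye from DNA and so lower well fluorescence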
Hits are given with their value; 0 = inactive; - = no result shown. Only some compounds are listed: those with a hit (about 3.3% of all), similar ones and a draw of the others.

SMILES	rCAG RNA binder	mABHD4 FP	HTRA1 inhibitor	SIAE primary	PRMT1 inh	rCAG binder conf	DNA CAG counter
CSc1ccc(CCNS(=O)(=O)c2csc(C(N)=O)c2)cc1	0	0	0	0	0	-	-
Cc1ccc(N2C(=O)C3C(c4ccccc4)N4CCCN4C3(C)C2=O)cc1 (stereo unspecified)	0	0	0	0	0	-	-
Nc1nc(N)nc(-c2ccccn2)n1	0	0	0	0	0	-	-
CCOC(=O)CC[C@@]1(C(=O)OCC)C[C@@H](CC(=O)NCCc2ccccc2OC)C(=O)N2CCCC=C21	0	0	-	0	0	-	-
CCCCCN1CCCCC(NC(=O)c2c(F)cccc2F)C1=O (stereo unspecified)	0	0	-	0	0	-	-
CC(C(=O)NC1C(=O)N2C(C(=O)O)=C(CSc3nnnn3C)CSC12)n1cc(Br)cn1 (stereo unspecified)	0	0	0	0	0	-	-
O=Nc1ccc(O)c2ncccc12	0	0	0	0	0	-	-
Cc1ccc(-c2noc(N=O)c2NO)cc1	0	0	-	0	0	-	-
C[C@@H]1OC(C2CCCCC2)N(C)[C@H]2C[C@H]3c4[nH]c5cccc(-c6ccccc6)c5c4CCN3C(=O)[C@@H]12 (stereo partly specified)	0	0	-	0	0	-	-
COc1ccc(S(=O)(=O)N2CCCCCC2)cc1NS(=O)(=O)c1cc(C(=O)O)cc(C)c1C	47	0	0	0	0	0	5.9
CSc1ccc(/C=C/C(=O)NC(=O)c2ccccc2O)cc1	38	0	0	0	0	0	8.7
C[C@H](O)[C@@H]1C(=O)N2CCc3c([nH]c4c(-c5ccccc5)cccc34)[C@@H]2C[C@@H]1N(C)C(=O)OCc1ccccc1	0	0	-	0	0	-	-
Nc1nccnc1C(=O)OCC(=O)NCCc1ccc(Cl)cc1	0	0	0	0	0	-	-
NS(=O)(=O)c1ccc(C(=O)Nc2ccc(-c3nc4cccnc4s3)cc2)cc1	0	0	0	0	0	-	-
CCNC(=O)N(C)[C@H]1C[C@H]2c3[nH]c4c(-c5cccc(C)c5)cccc4c3CCN2C(=O)[C@H]1[C@H](C)O	0	0	-	0	0	-	-
NS(=O)(=O)c1ccc(CCNC(=O)C2CCN(C(=O)Nc3ccccc3)CC2)cc1	0	0	0	0	0	-	-
COc1ccc(C(=O)O)cc1S(=O)(=O)Nc1cc(C(F)(F)F)ccc1N1CCCCC1	46.4	0	0	0	0	0	7.1
Cc1noc(NS(=O)(=O)c2ccc(NC(=O)/C=C/c3ccc(Cl)cc3Cl)cc2)c1C	0	0	0	0	0	-	-
COc1ccccc1COc1ccc2c(C)c(CC(=O)O)c(=O)oc2c1C	37	0	0	0	0	39	10
CC1(C(=O)NS(=O)(=O)c2ccc3ccccc3c2)CCN1C(=O)Cc1ccc(-c2ccccc2)cc1 (stereo unspecified)	81	0	-	0	0	77	36
CC1CCN(c2ccc(C(=O)O)cc2NS(=O)(=O)c2cccc3cccnc23)CC1	36.0	0	-	0	0	0	7.2
COc1ccc(-c2nn(CCC(=O)O)cc2CCC(=O)O)cc1	0	0	0	0	0	-	-
O=S1(=O)C=CCN1Cc1cn(Cc2cccc(C(F)(F)F)c2)nn1	0	0	-	0	0	-	-
O=S(=O)(Nc1ccc(Br)cc1)c1cccc(NS(=O)(=O)c2cccs2)c1	37.2	0	0	0	0	0	6.9
CN1OC[C@@H]2CN(Cc3ccc4c(c3)OCO4)[C@H](c3ccc(-n4ccnc4)cc3)C[C@@H]21	0	0	-	0	0	-	-
SMILES	rCAG RNA binder	mABHD4 FP	HTRA1 inhibitor	SIAE primary	PRMT1 inh	rCAG binder conf	DNA CAG counter
CCc1nnc(NS(=O)(=O)c2ccc(NC(=S)NC(=O)c3ccc(OC)c(OC)c3)cc2)s1	67.6	0	0	0	0	68.2	32.4
CC(C)Oc1cccc(-c2n[nH]c(=S)n2N=Cc2ccc(OCc3ccccc3)cc2)c1	50.6	0	-	0	0	52.4	26.3
CCOC(=O)c1cc(OC(=O)c2cccc([N+](=O)[O-])c2)n(-c2ccccc2)n1	35	0	0	0	0	0	0
Cc1ccc(/C=C/C(=O)Nc2ccc(Oc3ccccc3)cc2)o1	0	0	0	0	0	-	-
Nc1ccc2c(c1)C(=O)N(c1cccc3ccccc13)C2=O	0	0	0	0	0	-	-
COc1ccc(Cl)cc1Nc1nc(-c2sc(NC(=O)CC(C)C)nc2C)cs1	36.4	0	0	0	0	0	13.5
O=C(N/N=C/c1cccc(F)c1)c1cc(-c2ccco2)nc2ccccc12	45	0	0	0	0	41	26
CCC(Sc1nc2ccsc2c(=O)n1Cc1ccc(C(=O)O)cc1)C(=O)Nc1cccc(OC)c1 (stereo unspecified)	45.6	0	0	0	0	36.3	10.7
C=CCCC(=O)Nc1nc(C)c(-c2csc(Nc3ccc(Cl)cc3Cl)n2)s1	35.7	0	0	0	0	0	12.6
Cc1nc(C)c(-c2csc(Nc3cccc(O)c3)n2)s1	0	0	0	0	0	-	-
CCCCNC(=O)Cn1nnc(-c2ccccc2)c1COc1ccc(C(C)=O)cc1	0	0	-	0	0	-	-
Cc1cc(NS(=O)(=O)c2ccc(NC(=O)COc3ccc(Cl)cc3Cl)cc2)no1	55	0	0	0	0	42	12
COC1=C/C(=C/c2c(N)n3nc(-c4ccc(C)cc4)sc3nc2=O)C=CC1=O	62.6	0	0	0	0	58.8	19.1
COc1cccc(/C=C2\Oc3cc(OCC(=O)N4CCC[C@H]4C(=O)O)ccc3C2=O)c1	37.4	0	0	0	0	43.6	12.8
Cc1ccc(C(=O)Nc2nnc(NC(=S)Nc3ccccc3)s2)cc1	70	0	0	0	0	39	30
O=C(NC(=S)Nc1sc2c(c1C(=O)O)CCCC2)c1ccccc1	72.0	0	0	0	0	55.7	20.4
CC(CCc1ccccc1)NC(=O)COC(=O)C1CCC(C(C)(C)C)CC1 (stereo unspecified)	0	0	0	0	0	-	-
CCCCCOC(=O)C1C(c2ccccc2)C(C(=O)O)C1c1ccccc1 (stereo unspecified)	35	0	0	0	0	0	0
O=S(=O)(Nc1ccc(-c2nc3cccnc3s2)cc1)c1cc(F)ccc1F	45	0	0	0	0	35	9.2
Cc1cc(NS(=O)(=O)c2ccc(NC(=O)Nc3cccc(C(F)(F)F)c3)cc2)no1	50	0	0	0	0	53	20
CC(Sc1nc(N)cc(=O)[nH]1)C(=O)Nc1sc2c(c1C#N)CCCC2 (stereo unspecified)	0	0	0	0	0	-	-
COc1ccc(/C=C2\S/C(=N/S(=O)(=O)c3cccs3)NC2=O)cc1	73	0	0	0	0	50	16
